Results as given in ChEMBL document CHEMBL1134691, “3-Phenyl-5-acyloxymethyl-2H,5H-furan-2-ones: synthesis and biological activity of a novel group of potential antifungal drugs” (2001).
In brackets after ≈: the same amount, converted by molar mass.

Legend:
Pichia kudriavzevii [1] = experiment: Inhibition of Candida krusei E28 growth for 48 hours in vitro.; assay type: functional; details: Pichia kudriavzevii, 48 h; read-out: MIC
How it was run: (§1)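 NCCLS M27-A broth microdilution in RPMI 1640 with L-glutamine and 0.165 M MOPS, pH 7.0. Isolates kept on Sabouraud dextrose agar. Inoculum 5 × 10^3 cfu/mL final. Compounds were diluted in DMSO (≤2% final) and tested in 2-fold dilutions of 1000–0.24 µmol/L. Incubation at 35 °C, OD540 read at 24 and 48 h. MIC = 80% growth inhibition versus control; assays run twice in duplicate.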

Nakaseomyces glabratus [2] = experiment: Inhibition of Candida glabrata 20/I growth for 24 hours in vitro.; assay type: functional; details: Nakaseomyces glabratus, 24 h; read-out: MIC; how it was run: as §1
Pichia kudriavzevii [3] = experiment: Inhibition of Candida krusei ATCC 6258 growth for 24 hours in vitro.; assay type: functional; details: Pichia kudriavzevii, ATCC 6258, 24 h; read-out: MIC; how it was run: as §1
[4] = Inhibition of Trichophyton mentagrophytes 445 growth for 72 hours in vitro.; assay type: functional, Arthroderma benhamiae; details: Trichophyton benhamiae, 72 h; read-out: MIC
How it was run: (§2)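 Dermatophyte grown in MOPS-buffered (0.165 M, pH 7.0) RPMI 1640 containing L-glutamine, in an M27-A microdilution format. Inoculum 5 × 10^3 cfu/mL final. Compounds from DMSO stocks (≤2% final), 2-fold dilutions 1000–0.24 µmol/L. Incubated at 35 °C, growth judged visually at 72 and 120 h. MIC endpoint is 80% inhibition relative to control; measured twice in duplicate.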

Candida albicans [5] = experiment: Inhibition of Candida albicans ATCC 44859 growth for 48 hours in vitro.; assay type: functional; details: Candida albicans, ATCC 44859, 48 h; read-out: MIC; how it was run: as §1
Lichtheimia corymbifera [6] = experiment: In vitro inhibition of Absidia corymbifera 272 growth for 48 hours.; assay type: functional; details: Lichtheimia corymbifera, 48 h; read-out: MIC
How it was run: (§3)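 Filamentous isolates tested by microdilution per NCCLS M27-A in RPMI 1640 plus L-glutamine, buffered with 0.165 M MOPS to pH 7.0. Final inoculum 5 × 10^3 cfu/mL. Compounds in DMSO (final ≤2%), 2-fold series over 1000–0.24 µmol/L. Plates held at 35 °C and read visually after 24 and 48 h. MIC taken as 80% inhibition of control growth; determined twice in duplicate.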

Candida tropicalis [7] = experiment: Inhibition of Candida tropicalis 156 growth for 48 hours in vitro.; assay type: functional; details: Candida tropicalis, 48 h; read-out: MIC; how it was run: as §1
Aspergillus fumigatus [8] = experiment: Inhibition of Aspergillus fumigatus 231 growth for 24 hours in vitro.; assay type: functional; details: Aspergillus fumigatus, 24 h; read-out: MIC; how it was run: as §3
Clavispora lusitaniae [9] = experiment: Inhibition of Candida lusitaniae 2446/I growth for 24 hours in vitro.; assay type: functional; details: Clavispora lusitaniae, 24 h; read-out: MIC; how it was run: as §1
Trichosporon beigelii [10] = experiment: Inhibition of Trichosporon beigelli 1188 for 48 hours in vitro.; assay type: functional; details: Trichosporon beigelii, 48 h; read-out: MIC
How it was run: (§4)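 Microdilution following NCCLS M27-A. Medium: RPMI 1640 with L-glutamine, 0.165 M MOPS, pH 7.0. Final inoculum 5 × 10^3 cfu/mL. Compounds dissolved in DMSO, final ≤2%, serially halved from 1000 to 0.24 µmol/L. Incubated at 35 °C and read at 24 and 48 h. MIC defined as 80% inhibition of control growth; run twice in duplicate.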

Candida parapsilosis [11] = experiment: Inhibition of Candida parapsilosis ATCC 22019 growth for 48 hours in vitro.; assay type: functional; details: Lodderomyces parapsilosis, ATCC 22019, 48 h; read-out: MIC; how it was run: as §1
Candida albicans [12] = experiment: Inhibition of Candida albicans ATCC 90028 for 24 hours in vitro.; assay type: functional; details: Candida albicans, ATCC 90028, 24 h; read-out: MIC; how it was run: as §1
Candida parapsilosis [13] = experiment: Inhibition of Candida parapsilosis ATCC 22019 growth for 24 hours in vitro.; assay type: functional; details: Lodderomyces parapsilosis, ATCC 22019, 24 h; read-out: MIC; how it was run: as §1
Nakaseomyces glabratus [14] = experiment: Inhibition of Candida glabrata 20/I growth for 48 hours in vitro.; assay type: functional; details: Nakaseomyces glabratus, 48 h; read-out: MIC; how it was run: as §1
Clavispora lusitaniae [15] = experiment: Inhibition of Candida lusitaniae 2446/I growth for 48 hours in vitro.; assay type: functional; details: Clavispora lusitaniae, 48 h; read-out: MIC; how it was run: as §1
Aspergillus fumigatus [16] = experiment: Inhibition of Aspergillus fumigatus 231 growth for 48 hours in vitro.; assay type: functional; details: Aspergillus fumigatus, 48 h; read-out: MIC; how it was run: as §3
Pichia kudriavzevii [17] = experiment: Inhibition of Candida krusei ATCC 6258 growth for 48 hours in vitro.; assay type: functional; details: Pichia kudriavzevii, ATCC 6258, 48 h; read-out: MIC; how it was run: as §1
Candida tropicalis [18] = experiment: Inhibition of Candida tropicalis 156 growth for 24 hours in vitro.; assay type: functional; details: Candida tropicalis, 24 h; read-out: MIC; how it was run: as §1
Pichia kudriavzevii [19] = experiment: Inhibition of Candida krusei E28 growth for 24 hours in vitro.; assay type: functional; details: Pichia kudriavzevii, 24 h; read-out: MIC; how it was run: as §1
Candida albicans [20] = experiment: Inhibition of Candida albicans ATCC 90028 for 48 hours in vitro.; assay type: functional; details: Candida albicans, ATCC 90028, 48 h; read-out: MIC; how it was run: as §1
Candida albicans [21] = experiment: Inhibition of Candida albicans ATCC 44859 growth for 24 hours in vitro.; assay type: functional; details: Candida albicans, ATCC 44859, 24 h; read-out: MIC; how it was run: as §1
Lichtheimia corymbifera [22] = experiment: In vitro inhibition of Absidia corymbifera 272 growth for 24 hours.; assay type: functional; details: Lichtheimia corymbifera, 24 h; read-out: MIC; how it was run: as §3
[23] = Inhibition of Trichophyton mentagrophytes 445 growth for 120 hours in vitro.; assay type: functional, Arthroderma benhamiae; details: Trichophyton benhamiae, 120 h; read-out: MIC; how it was run: as §2
Trichosporon beigelii [24] = experiment: Inhibition of Trichosporon beigelli 1188 for 24 hours in vitro.; assay type: functional; details: Trichosporon beigelii, 24 h; read-out: MIC; how it was run: as §4

Row | SMILES | MIC (Pichia kudriavzevii [1]) [µM] | MIC (Nakaseomyces glabratus [2]) [µM] | MIC (Pichia kudriavzevii [3]) [µM] | MIC [4] [µM] | MIC (Candida albicans [5]) [µM] | MIC (Lichtheimia corymbifera [6]) [µM] | MIC (Candida tropicalis [7]) [µM] | MIC (Aspergillus fumigatus [8]) [µM] | MIC (Clavispora lusitaniae [9]) [µM] | MIC (Trichosporon beigelii [10]) [µM] | MIC (Candida parapsilosis [11]) [µM] | MIC (Candida albicans [12]) [µM] | MIC (Candida parapsilosis [13]) [µM] | MIC (Nakaseomyces glabratus [14]) [µM] | MIC (Clavispora lusitaniae [15]) [µM] | MIC (Aspergillus fumigatus [16]) [µM] | MIC (Pichia kudriavzevii [17]) [µM] | MIC (Candida tropicalis [18]) [µM] | MIC (Pichia kudriavzevii [19]) [µM] | MIC (Candida albicans [20]) [µM] | further results
1 | CC(C)(C)C(=O)OCC1C=C(c2ccc(Br)cc2)C(=O)O1 (stereo unspecified) | 7.81 (≈ 2.76 µg/mL) | 1.95 (≈ 0.689 µg/mL) | 3.91 (≈ 1.38 µg/mL) | 1.95 (≈ 0.689 µg/mL) | 1.95 (≈ 0.689 µg/mL) | 15.6 (≈ 5.52 µg/mL) | 7.81 (≈ 2.76 µg/mL) | 0.98 (≈ 0.346 µg/mL) | 3.91 (≈ 1.38 µg/mL) | 7.81 (≈ 2.76 µg/mL) | 15.6 (≈ 5.52 µg/mL) | 1.95 (≈ 0.689 µg/mL) | 3.91 (≈ 1.38 µg/mL) | 1.95 (≈ 0.689 µg/mL) | 7.81 (≈ 2.76 µg/mL) | 3.91 (≈ 1.38 µg/mL) | 7.81 (≈ 2.76 µg/mL) | 7.81 (≈ 2.76 µg/mL) | 7.81 (≈ 2.76 µg/mL) | 7.81 (≈ 2.76 µg/mL) | MIC (Candida albicans [21]): 0.49 µM (≈ 0.173 µg/mL); MIC (Lichtheimia corymbifera [22]): 7.81 µM (≈ 2.76 µg/mL); MIC [23]: 3.91 µM (≈ 1.38 µg/mL); MIC (Trichosporon beigelii [24]): 7.81 µM (≈ 2.76 µg/mL)
2 | CC(=O)OCC1C=C(c2ccc(Br)cc2)C(=O)O1 (stereo unspecified) | 7.81 (≈ 2.43 µg/mL) | 0.98 (≈ 0.305 µg/mL) | 3.91 (≈ 1.22 µg/mL) | 1.95 (≈ 0.607 µg/mL) | 1.95 (≈ 0.607 µg/mL) | 15.6 (≈ 4.86 µg/mL) | 15.6 (≈ 4.86 µg/mL) | 0.98 (≈ 0.305 µg/mL) | 1.95 (≈ 0.607 µg/mL) | 7.81 (≈ 2.43 µg/mL) | 7.81 (≈ 2.43 µg/mL) | 1.95 (≈ 0.607 µg/mL) | 7.81 (≈ 2.43 µg/mL) | 1.95 (≈ 0.607 µg/mL) | 3.91 (≈ 1.22 µg/mL) | 3.91 (≈ 1.22 µg/mL) | 7.81 (≈ 2.43 µg/mL) | 7.81 (≈ 2.43 µg/mL) | 3.91 (≈ 1.22 µg/mL) | 3.91 (≈ 1.22 µg/mL) | MIC (Candida albicans [21]): < 0.98 µM; MIC (Lichtheimia corymbifera [22]): 7.81 µM (≈ 2.43 µg/mL); MIC [23]: 1.95 µM (≈ 0.607 µg/mL); MIC (Trichosporon beigelii [24]): 3.91 µM (≈ 1.22 µg/mL)
3 | O=C1OC(CO)C=C1c1cccc(Cl)c1 (stereo unspecified) | > 1000 | 62.5 (≈ 14 µg/mL) | 1000 (≈ 225 µg/mL) | 15.6 (≈ 3.51 µg/mL) | 62.5 (≈ 14 µg/mL) | 500 (≈ 112 µg/mL) | > 1000 | 31.2 (≈ 7.02 µg/mL) | 250 (≈ 56.2 µg/mL) | 1000 (≈ 225 µg/mL) | 1000 (≈ 225 µg/mL) | 250 (≈ 56.2 µg/mL) | 500 (≈ 112 µg/mL) | 62.5 (≈ 14 µg/mL) | 1000 (≈ 225 µg/mL) | 125 (≈ 28.1 µg/mL) | > 1000 | 500 (≈ 112 µg/mL) | 1000 (≈ 225 µg/mL) | 250 (≈ 56.2 µg/mL) | MIC (Candida albicans [21]): 31.2 µM (≈ 7.02 µg/mL); MIC (Lichtheimia corymbifera [22]): 125 µM (≈ 28.1 µg/mL); MIC [23]: 15.6 µM (≈ 3.51 µg/mL); MIC (Trichosporon beigelii [24]): 250 µM (≈ 56.2 µg/mL)
4 | CC(=O)OCC1C=C(c2cccc(Cl)c2)C(=O)O1 (stereo unspecified) | 7.81 (≈ 2.08 µg/mL) | < 0.98 | 3.91 (≈ 1.04 µg/mL) | 1.95 (≈ 0.52 µg/mL) | 3.91 (≈ 1.04 µg/mL) | 7.81 (≈ 2.08 µg/mL) | 15.6 (≈ 4.17 µg/mL) | 1.95 (≈ 0.52 µg/mL) | 3.91 (≈ 1.04 µg/mL) | 15.6 (≈ 4.17 µg/mL) | 7.81 (≈ 2.08 µg/mL) | 3.91 (≈ 1.04 µg/mL) | 7.81 (≈ 2.08 µg/mL) | 0.98 (≈ 0.261 µg/mL) | 7.81 (≈ 2.08 µg/mL) | 3.91 (≈ 1.04 µg/mL) | 7.81 (≈ 2.08 µg/mL) | 7.81 (≈ 2.08 µg/mL) | 7.81 (≈ 2.08 µg/mL) | 7.81 (≈ 2.08 µg/mL) | MIC (Candida albicans [21]): 0.98 µM (≈ 0.261 µg/mL); MIC (Lichtheimia corymbifera [22]): 3.91 µM (≈ 1.04 µg/mL); MIC [23]: 1.95 µM (≈ 0.52 µg/mL); MIC (Trichosporon beigelii [24]): 3.91 µM (≈ 1.04 µg/mL)
